Results reported in ChEMBL document CHEMBL4229515, “A novel synthesis of 2-arylbenzimidazoles in molecular sieves-MeOH system and their antitubercular activity” (Bioorg Med Chem, 2018).
≈ marks a conversion by molar mass, not a printed value.

Tests used:
[1] = system: Mus musculus; test: Acute toxicity in Swiss albino mouse assessed as effect on haemoglobin levels at 5 mg/kg, po after 7 days (reference value: 12.29 +/- 0.53 g/dL); format: organism-based; conditions: in vivo, 168 h
[2] = system: Mus musculus; test: Acute toxicity in Swiss albino mouse assessed as effect on relative liver weight at 1000 mg/kg, po after 7 days; format: organism-based; conditions: in vivo, 168 h
Procedure, shortened: (§1)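 Single acute oral dose of 5, 50, 300 or 1000 mg/kg body weight, with an untreated control group; n=6 mice per group. Animals observed for 7 days for morbidity, mortality, behaviour and body weight. At the end, blood and serum were analysed, and organs were examined grossly with absolute and relative weights. Data are mean±SE; P<0.05 was taken as significant versus control and the lower-dose groups.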

[3] = system: Mus musculus; test: Acute toxicity in Swiss albino mouse assessed as effect on body weight at 5 mg/kg, po after 7 days (reference value: 28.25 +/- 0.54 g); format: organism-based; conditions: in vivo, 168 h
[4] = system: Mus musculus; test: Acute toxicity in Swiss albino mouse assessed as effect on RBC count at 5 mg/kg, po after 7 days (reference value: 7.61 +/- 0.54 10^6/mm3); format: organism-based; conditions: in vivo, 168 h
[5] = system: Mus musculus; test: Acute toxicity in Swiss albino mouse assessed as effect on MDA levels per mg of tissue protein at 5 mg/kg, po after 7 days (reference value: 0.24 +/- 0.05 nmol); format: organism-based; conditions: in vivo, 168 h
[6] = system: Mus musculus; test: Acute toxicity in Swiss albino mouse assessed as effect on absolute heart weight at 5 to 1000 mg/kg, po after 7 days; format: organism-based; conditions: in vivo, 168 h; procedure, shortened: as §1
[7] = system: Mus musculus; test: Acute toxicity in Swiss albino mouse assessed as effect on absolute kidney weight at 5 to 1000 mg/kg, po after 7 days; format: organism-based; conditions: in vivo, 168 h; procedure, shortened: as §1
[8] = system: Mus musculus; test: Acute toxicity in Swiss albino mouse assessed as effect on RBC count at 300 mg/kg, po after 7 days (reference value: 7.61 +/- 0.54 10^6/mm3); format: organism-based; conditions: in vivo, 168 h
[9] = system: Mus musculus; test: Acute toxicity in Swiss albino mouse assessed as effect on absolute liver weight at 5 to 1000 mg/kg, po after 7 days; format: organism-based; conditions: in vivo, 168 h; procedure, shortened: as §1
[10] = Acute toxicity in Swiss albino mouse assessed as mortality at 1000 mg/kg, po measured over 7 days; format: organism-based; conditions: in vivo, read-out: Activity; procedure, shortened: as §1
[11] = system: Mus musculus; test: Acute toxicity in Swiss albino mouse assessed as effect on tissue protein levels at 1000 mg/kg, po after 7 days (reference value: 0.06 +/- 0.004 mg/mL); format: organism-based; conditions: in vivo, 168 h
[12] = system: Mus musculus; test: Acute toxicity in Swiss albino mouse assessed as effect on relative kidney weight at 5 to 1000 mg/kg, po after 7 days; format: organism-based; conditions: in vivo, 168 h; procedure, shortened: as §1
[13] = system: Mus musculus; test: Acute toxicity in Swiss albino mouse assessed as effect on serum protein levels at 5 mg/kg, po after 7 days (reference value: 0.10 +/- 0.004 mg/mL); format: organism-based; conditions: in vivo, 168 h
[14] = system: Mus musculus; test: Acute toxicity in Swiss albino mouse assessed as effect on SGPT levels at 300 mg/kg, po after 7 days (reference value: 16.08 +/- 1.38 U/L); format: organism-based; conditions: in vivo, 168 h
[15] = system: Mus musculus; test: Acute toxicity in Swiss albino mouse assessed as effect on WBC count at 300 mg/kg, po after 7 days (reference value: 7.47 +/- 1.61 10^3/mm3); format: organism-based; conditions: in vivo, 168 h
[16] = system: Mus musculus; test: Acute toxicity in Swiss albino mouse assessed as effect on albumin levels at 5 mg/kg, po after 7 days (reference value: 3.53 +/- 0.35 mg/dL); format: organism-based; conditions: in vivo, 168 h
[17] = system: Mus musculus; test: Acute toxicity in Swiss albino mouse assessed as effect on haemoglobin levels at 300 mg/kg, po after 7 days (reference value: 12.29 +/- 0.53 g/dL); format: organism-based; conditions: in vivo, 168 h
[18] = system: Mus musculus; test: Acute toxicity in Swiss albino mouse assessed as effect on ALKP levels at 50 mg/kg, po after 7 days (reference value: 219.20 +/- 5.9 U/L); format: organism-based; conditions: in vivo, 168 h
[19] = system: Mus musculus; test: Acute toxicity in Swiss albino mouse assessed as effect on GSH levels per mg of tissue protein at 300 mg/kg, po after 7 days (reference value: 17.64 +/- 1.03 micromol); format: organism-based; conditions: in vivo, 168 h
[20] = system: Mus musculus; test: Acute toxicity in Swiss albino mouse assessed as effect on GSH levels per mg of tissue protein at 1000 mg/kg, po after 7 days (reference value: 17.64 +/- 1.03 micromol); format: organism-based; conditions: in vivo, 168 h
[21] = system: Mus musculus; test: Acute toxicity in Swiss albino mouse assessed as effect on SGPT levels at 1000 mg/kg, po after 7 days (reference value: 16.08 +/- 1.38 U/L); format: organism-based; conditions: in vivo, 168 h
[22] = system: Mus musculus; test: Acute toxicity in Swiss albino mouse assessed as effect on SGOT levels at 300 mg/kg, po after 7 days (reference value: 15.11 +/- 1.25 U/L); format: organism-based; conditions: in vivo, 168 h
[23] = system: Mus musculus; test: Acute toxicity in Swiss albino mouse assessed as effect on ALKP levels at 5 mg/kg, po after 7 days (reference value: 219.20 +/- 5.9 U/L); format: organism-based; conditions: in vivo, 168 h
[24] = system: Mycobacterium tuberculosis; test: Antimycobacterial activity against Mycobacterium tuberculosis H37Rv by BACTEC 460 radiometric method; format: functional
Procedure, shortened: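 Radiometric BACTEC assay against the H37Rv strain, run per a previously reported method. Positive controls were rifampicin, streptomycin and isoniazid. The MIC was read in µM.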

[25] = system: Mus musculus; test: Acute toxicity in Swiss albino mouse assessed as effect on ALKP levels at 300 mg/kg, po after 7 days (reference value: 219.20 +/- 5.9 U/L); format: organism-based; conditions: in vivo, 168 h
[26] = system: Mus musculus; test: Acute toxicity in Swiss albino mouse assessed as effect on SGOT levels at 50 mg/kg, po after 7 days (reference value: 15.11 +/- 1.25 U/L); format: organism-based; conditions: in vivo, 168 h
[27] = system: Mus musculus; test: Acute toxicity in Swiss albino mouse assessed as inactivity at 1000 mg/kg, po measured over 7 days; format: organism-based; conditions: in vivo, 168 h; procedure, shortened: as §1
[28] = system: Mus musculus; test: Acute toxicity in Swiss albino mouse assessed as effect on relative heart weight at 5 to 1000 mg/kg, po after 7 days; format: organism-based; conditions: in vivo, 168 h; procedure, shortened: as §1
[29] = system: Mus musculus; test: Acute toxicity in Swiss albino mouse assessed as effect on cholesterol levels at 300 mg/kg, po after 7 days (reference value: 89.73 +/- 10.76 mg/dL); format: organism-based; conditions: in vivo, 168 h
[30] = system: Mus musculus; test: Acute toxicity in Swiss albino mouse assessed as effect on cholesterol levels at 50 mg/kg, po after 7 days (reference value: 89.73 +/- 10.76 mg/dL); format: organism-based; conditions: in vivo, 168 h
[31] = system: Mus musculus; test: Acute toxicity in Swiss albino mouse assessed as effect on body weight at 50 mg/kg, po after 7 days (reference value: 28.25 +/- 0.54 g); format: organism-based; conditions: in vivo, 168 h
[32] = system: Mus musculus; test: Acute toxicity in Swiss albino mouse assessed as effect on tissue protein levels at 300 mg/kg, po after 7 days (reference value: 0.06 +/- 0.004 mg/mL); format: organism-based; conditions: in vivo, 168 h
[33] = system: Mus musculus; test: Acute toxicity in Swiss albino mouse assessed as effect on WBC count at 5 mg/kg, po after 7 days (reference value: 7.47 +/- 1.61 10^3/mm3); format: organism-based; conditions: in vivo, 168 h
[34] = system: Mus musculus; test: Acute toxicity in Swiss albino mouse assessed as effect on serum protein levels at 1000 mg/kg, po after 7 days (reference value: 0.10 +/- 0.004 mg/mL); format: organism-based; conditions: in vivo, 168 h
[35] = system: Mus musculus; test: Acute toxicity in Swiss albino mouse assessed as effect on GSH levels per mg of tissue protein at 50 mg/kg, po after 7 days (reference value: 17.64 +/- 1.03 micromol); format: organism-based; conditions: in vivo, 168 h

For `COc1ccc2c(c1)nc(-c1ccccc1OC)n2Cc1ccccc1OC`, the Activity [1] was 10.81 g/dL, the Activity [2] was “Toxic” and the Activity [3] was 28.47 g. The Activity [4] was 6.92 10^6/mm3, the Activity [5] was 0.26 nmol and the Activity [6] was “Non-Toxic”. The Activity [7] was “Non-Toxic”, the Activity [8] was 6.87 10^6/mm3 and the Activity [9] was “Non-Toxic”. For the same compound, the mortality at 168 h [10] was 50%, the Activity [11] was 0.05 mg/mL and the Activity [12] was “Non-Toxic”. The Activity [13] was 0.09 mg/mL, the Activity [14] was 12.26 U/L and the Activity [15] was 5.67 10^3/mm3. It also gave an Activity [16] of 3.81 mg/dL, an Activity [17] of 11.51 g/dL and an Activity [18] of 171.7 U/L. It also gave an Activity [19] of 19.37 µmol, an Activity [20] of 19.34 µmol and an Activity [21] of 11.72 U/L. The Activity [22] was 11.11 U/L, the Activity [23] was 172.1 U/L and the MIC [24] was 16 µM (≈ 5.99 µg/mL). The Activity [25] was 169.24 U/L, the Activity [26] was 11.5 U/L and the Activity [27] was “Non-Toxic”. The Activity [28] was “Non-Toxic”, the Activity [29] was 97.14 mg/dL and the Activity [30] was 85.13 mg/dL. For the same compound, the Activity [31] was 27.61 g, the Activity [32] was 0.05 mg/mL and the Activity [33] was 7.72 10^3/mm3. The Activity [34] was 0.09 mg/mL and the Activity [35] was 17.1 µmol.
